Tests used:
[1] = target: Aurora kinase C (Homo sapiens) (UniProt Q9UQB9); assay: Inhibition of AURKC at 1 uM
Summary of the method: (§1)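 Competition binding screen across a kinase panel with compound at 1 μM. Read-out is % competition. Kinases not hit at this concentration were scored '<50'. No Kd was determined for hits.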

[2] = target: Calcium/calmodulin-dependent protein kinase type 1D (Homo sapiens) (UniProt Q8IU85); assay: Inhibition of CAMK1D at 1 uM; summary of the method: as §1
[3] = target: Proto-oncogene tyrosine-protein kinase Src (Homo sapiens, UniProt P12931); assay: Inhibition of SRC at 1 uM
Proto-oncogene tyrosine-protein kinase Src, sequence (P12931 2-536 limits assumed): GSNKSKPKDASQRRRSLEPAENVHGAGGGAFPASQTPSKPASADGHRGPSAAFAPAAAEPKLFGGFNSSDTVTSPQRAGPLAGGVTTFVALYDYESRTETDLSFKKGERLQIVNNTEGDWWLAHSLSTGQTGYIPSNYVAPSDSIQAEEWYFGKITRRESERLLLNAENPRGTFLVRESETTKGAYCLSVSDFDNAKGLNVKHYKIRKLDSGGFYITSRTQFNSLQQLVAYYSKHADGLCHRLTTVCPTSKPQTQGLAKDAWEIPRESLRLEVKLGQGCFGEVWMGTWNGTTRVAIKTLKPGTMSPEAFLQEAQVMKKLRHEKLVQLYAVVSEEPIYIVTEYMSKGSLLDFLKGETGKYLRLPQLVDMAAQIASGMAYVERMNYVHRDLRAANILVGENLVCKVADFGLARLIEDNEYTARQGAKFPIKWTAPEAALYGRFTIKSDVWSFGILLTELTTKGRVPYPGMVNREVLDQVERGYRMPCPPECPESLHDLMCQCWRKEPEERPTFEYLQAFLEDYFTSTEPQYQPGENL

[4] = target: Serine/threonine-protein kinase 4 (Homo sapiens) (UniProt Q13043); assay: Inhibition of STK4 at 1 uM
[5] = target: Dual specificity protein kinase CLK2 (Homo sapiens) (UniProt P49760); assay: Inhibition of CLK2 at 1 uM
[6] = target: Serine/threonine-protein kinase PAK 1 (Homo sapiens) (UniProt Q13153); assay: Inhibition of PAK1 at 1 uM
[7] = target: Angiopoietin-1 receptor (Homo sapiens) (UniProt Q02763); assay: Inhibition of TIE2 at 1 uM
[8] = target: Tyrosine-protein kinase Fer (Homo sapiens) (UniProt P16591); assay: Inhibition of FER at 1 uM
Tyrosine-protein kinase Fer (Homo sapiens), sequence (P16591 whole entry, looked up): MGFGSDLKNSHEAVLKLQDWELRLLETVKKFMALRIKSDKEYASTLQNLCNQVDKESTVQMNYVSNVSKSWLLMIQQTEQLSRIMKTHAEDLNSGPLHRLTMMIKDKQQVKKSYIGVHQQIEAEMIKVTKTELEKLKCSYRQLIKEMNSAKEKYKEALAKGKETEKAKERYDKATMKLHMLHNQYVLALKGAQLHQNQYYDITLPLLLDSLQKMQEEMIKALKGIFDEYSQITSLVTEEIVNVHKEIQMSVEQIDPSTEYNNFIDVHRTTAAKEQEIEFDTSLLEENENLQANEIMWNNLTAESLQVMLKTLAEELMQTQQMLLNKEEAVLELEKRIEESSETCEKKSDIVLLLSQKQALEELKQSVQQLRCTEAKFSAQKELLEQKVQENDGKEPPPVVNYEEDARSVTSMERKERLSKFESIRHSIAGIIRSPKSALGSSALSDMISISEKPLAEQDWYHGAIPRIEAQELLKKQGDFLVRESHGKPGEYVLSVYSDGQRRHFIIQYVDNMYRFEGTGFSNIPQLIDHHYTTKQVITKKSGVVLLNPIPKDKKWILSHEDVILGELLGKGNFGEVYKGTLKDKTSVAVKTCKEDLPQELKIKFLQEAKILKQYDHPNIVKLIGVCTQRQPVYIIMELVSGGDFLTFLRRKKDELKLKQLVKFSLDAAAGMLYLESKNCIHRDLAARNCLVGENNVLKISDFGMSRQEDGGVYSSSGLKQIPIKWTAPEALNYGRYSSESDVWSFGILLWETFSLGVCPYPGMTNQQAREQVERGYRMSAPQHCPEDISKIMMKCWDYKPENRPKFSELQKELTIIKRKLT

[9] = target: Membrane-associated tyrosine- and threonine-specific cdc2-inhibitory kinase (Homo sapiens) (UniProt Q99640); assay: Inhibition of PKMYT1 at 1 uM
[10] = target: Serine/threonine-protein kinase 3 (Homo sapiens) (UniProt Q13188); assay: Inhibition of STK3 at 1 uM
[11] = target: Ephrin type-A receptor 3 (Homo sapiens) (UniProt P29320); assay: Inhibition of EPHA3 at 1 uM
Ephrin type-A receptor 3 (Homo sapiens), sequence (P29320 whole entry): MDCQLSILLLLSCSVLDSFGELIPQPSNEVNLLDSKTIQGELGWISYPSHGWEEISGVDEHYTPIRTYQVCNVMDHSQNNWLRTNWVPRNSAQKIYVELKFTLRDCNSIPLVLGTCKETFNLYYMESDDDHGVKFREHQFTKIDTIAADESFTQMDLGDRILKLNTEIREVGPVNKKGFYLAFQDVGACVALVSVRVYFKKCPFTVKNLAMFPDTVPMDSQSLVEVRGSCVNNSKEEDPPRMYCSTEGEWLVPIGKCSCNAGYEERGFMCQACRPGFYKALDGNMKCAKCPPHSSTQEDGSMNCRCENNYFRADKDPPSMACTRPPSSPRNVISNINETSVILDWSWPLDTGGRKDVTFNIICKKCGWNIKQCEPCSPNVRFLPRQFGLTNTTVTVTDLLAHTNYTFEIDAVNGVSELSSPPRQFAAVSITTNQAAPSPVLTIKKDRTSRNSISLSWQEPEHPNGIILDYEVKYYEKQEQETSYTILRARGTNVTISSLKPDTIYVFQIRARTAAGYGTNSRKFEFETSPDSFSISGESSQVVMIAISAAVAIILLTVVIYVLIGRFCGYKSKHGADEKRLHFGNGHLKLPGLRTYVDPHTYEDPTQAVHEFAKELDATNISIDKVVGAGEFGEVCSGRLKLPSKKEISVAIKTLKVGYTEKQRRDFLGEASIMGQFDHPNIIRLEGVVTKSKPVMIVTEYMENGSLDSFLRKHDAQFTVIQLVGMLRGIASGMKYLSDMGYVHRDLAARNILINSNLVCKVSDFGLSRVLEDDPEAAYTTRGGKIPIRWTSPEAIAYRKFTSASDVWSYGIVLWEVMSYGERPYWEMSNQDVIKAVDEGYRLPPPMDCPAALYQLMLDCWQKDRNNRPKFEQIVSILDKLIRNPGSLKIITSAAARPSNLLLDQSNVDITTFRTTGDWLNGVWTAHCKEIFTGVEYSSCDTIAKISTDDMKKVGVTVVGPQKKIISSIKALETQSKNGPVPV

[12] = target: Receptor tyrosine-protein kinase erbB-4 (Homo sapiens) (UniProt Q15303); assay: Inhibition of ERBB4 at 1 uM
Receptor tyrosine-protein kinase erbB-4 (Homo sapiens), sequence (Q15303 whole entry): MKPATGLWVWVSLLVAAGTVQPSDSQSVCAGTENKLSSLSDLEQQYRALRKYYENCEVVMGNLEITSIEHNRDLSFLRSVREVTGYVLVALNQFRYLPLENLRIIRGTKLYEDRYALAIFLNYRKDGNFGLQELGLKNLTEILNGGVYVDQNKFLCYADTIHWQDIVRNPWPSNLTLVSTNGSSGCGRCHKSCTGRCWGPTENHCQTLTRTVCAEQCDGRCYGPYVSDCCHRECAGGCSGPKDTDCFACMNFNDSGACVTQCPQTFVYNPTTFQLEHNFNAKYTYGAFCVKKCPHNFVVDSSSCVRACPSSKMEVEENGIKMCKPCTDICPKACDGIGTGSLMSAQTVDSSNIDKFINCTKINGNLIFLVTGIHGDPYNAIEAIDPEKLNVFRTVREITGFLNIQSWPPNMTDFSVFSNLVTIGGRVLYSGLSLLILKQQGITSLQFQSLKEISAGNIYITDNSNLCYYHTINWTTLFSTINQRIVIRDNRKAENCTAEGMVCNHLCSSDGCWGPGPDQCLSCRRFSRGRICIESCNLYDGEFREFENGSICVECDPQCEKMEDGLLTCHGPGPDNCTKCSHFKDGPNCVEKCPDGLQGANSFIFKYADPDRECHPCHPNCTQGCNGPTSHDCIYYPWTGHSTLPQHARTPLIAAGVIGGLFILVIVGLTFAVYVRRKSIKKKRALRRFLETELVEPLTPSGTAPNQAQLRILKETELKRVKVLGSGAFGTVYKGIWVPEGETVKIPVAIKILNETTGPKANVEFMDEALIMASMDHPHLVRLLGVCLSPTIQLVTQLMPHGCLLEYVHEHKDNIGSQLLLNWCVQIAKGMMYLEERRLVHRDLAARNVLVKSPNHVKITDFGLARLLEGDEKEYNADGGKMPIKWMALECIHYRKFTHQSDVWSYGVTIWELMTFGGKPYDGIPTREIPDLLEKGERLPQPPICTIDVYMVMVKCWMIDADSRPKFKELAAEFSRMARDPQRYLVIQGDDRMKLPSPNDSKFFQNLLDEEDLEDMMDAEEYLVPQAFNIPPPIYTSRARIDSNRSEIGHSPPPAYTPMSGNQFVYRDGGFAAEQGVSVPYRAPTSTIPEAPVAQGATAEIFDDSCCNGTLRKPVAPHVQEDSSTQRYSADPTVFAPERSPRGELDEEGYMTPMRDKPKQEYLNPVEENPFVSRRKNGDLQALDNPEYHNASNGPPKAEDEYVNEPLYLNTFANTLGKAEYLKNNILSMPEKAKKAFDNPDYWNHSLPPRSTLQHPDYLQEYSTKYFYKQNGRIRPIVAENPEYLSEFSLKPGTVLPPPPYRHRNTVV

[13] = target: Epidermal growth factor receptor (Homo sapiens) (UniProt P00533); assay: Inhibition of EGFR at 1 uM
[14] = target: cAMP-dependent protein kinase catalytic subunit alpha (Homo sapiens) (UniProt P17612); assay: Inhibition of PKA catalytic subunit alpha at 1 uM
[15] = target: Ephrin type-A receptor 8 (Homo sapiens) (UniProt P29322); assay: Inhibition of EPHA8 at 1 uM
Ephrin type-A receptor 8 (Homo sapiens), sequence (P29322 whole entry): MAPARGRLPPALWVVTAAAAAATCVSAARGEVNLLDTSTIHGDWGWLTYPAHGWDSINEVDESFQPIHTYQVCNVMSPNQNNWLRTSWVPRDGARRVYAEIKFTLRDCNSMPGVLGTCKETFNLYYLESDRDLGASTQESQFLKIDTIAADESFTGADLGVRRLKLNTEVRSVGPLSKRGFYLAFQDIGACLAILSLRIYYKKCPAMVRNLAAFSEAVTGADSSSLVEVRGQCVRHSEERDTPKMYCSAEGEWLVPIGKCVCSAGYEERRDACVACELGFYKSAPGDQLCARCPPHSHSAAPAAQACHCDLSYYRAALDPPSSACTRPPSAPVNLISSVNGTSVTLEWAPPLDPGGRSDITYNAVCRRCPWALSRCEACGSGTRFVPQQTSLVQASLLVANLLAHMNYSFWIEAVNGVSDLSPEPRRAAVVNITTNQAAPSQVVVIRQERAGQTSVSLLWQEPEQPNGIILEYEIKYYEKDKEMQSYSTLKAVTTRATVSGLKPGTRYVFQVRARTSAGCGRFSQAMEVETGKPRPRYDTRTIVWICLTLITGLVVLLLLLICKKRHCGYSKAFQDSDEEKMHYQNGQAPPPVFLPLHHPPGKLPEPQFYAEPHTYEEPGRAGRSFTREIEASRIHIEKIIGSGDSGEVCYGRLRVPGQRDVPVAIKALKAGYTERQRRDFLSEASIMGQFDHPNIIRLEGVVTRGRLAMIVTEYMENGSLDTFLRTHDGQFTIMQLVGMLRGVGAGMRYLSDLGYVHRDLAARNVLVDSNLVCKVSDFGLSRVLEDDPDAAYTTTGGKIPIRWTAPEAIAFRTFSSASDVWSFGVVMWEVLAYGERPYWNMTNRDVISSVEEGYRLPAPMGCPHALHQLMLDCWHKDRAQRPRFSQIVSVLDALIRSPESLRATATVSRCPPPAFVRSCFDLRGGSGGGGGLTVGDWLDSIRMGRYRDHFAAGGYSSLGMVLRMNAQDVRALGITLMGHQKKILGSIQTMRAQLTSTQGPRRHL

[16] = target: Serine/threonine-protein kinase 16 (Homo sapiens) (UniProt O75716); assay: Inhibition of STK16 at 1 uM
[17] = target: Calcium/calmodulin-dependent protein kinase kinase 2 (Homo sapiens) (UniProt Q96RR4); assay: Inhibition of CAMKK2 at 1 uM
[18] = target: Casein kinase I isoform epsilon (Homo sapiens) (UniProt P49674); assay: Inhibition of CSNK1E at 1 uM
[19] = target: Casein kinase I isoform gamma-2 (Homo sapiens) (UniProt P78368); assay: Inhibition of CSNK1G2 at 1 uM
Casein kinase I isoform gamma-2 (Homo sapiens), sequence (P78368 whole entry, looked up, canonical isoform): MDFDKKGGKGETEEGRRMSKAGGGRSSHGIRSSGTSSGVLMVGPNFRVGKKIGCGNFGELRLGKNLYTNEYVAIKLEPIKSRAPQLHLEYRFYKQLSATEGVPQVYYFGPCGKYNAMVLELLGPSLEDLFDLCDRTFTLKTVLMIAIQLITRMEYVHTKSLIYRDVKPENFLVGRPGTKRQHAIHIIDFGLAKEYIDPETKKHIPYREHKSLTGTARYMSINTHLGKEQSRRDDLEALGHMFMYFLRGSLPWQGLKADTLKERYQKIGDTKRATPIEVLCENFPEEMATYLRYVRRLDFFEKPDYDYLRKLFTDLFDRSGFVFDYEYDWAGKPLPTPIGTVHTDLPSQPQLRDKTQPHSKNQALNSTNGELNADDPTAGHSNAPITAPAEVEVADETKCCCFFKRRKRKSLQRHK

[20] = target: Serine/threonine-protein kinase STK11 (Homo sapiens) (UniProt Q15831); assay: Inhibition of STK11 at 1 uM
[21] = target: Mitogen-activated protein kinase 12 (Homo sapiens) (UniProt P53778); assay: Inhibition of p38-gamma at 1 uM
[22] = target: Serine/threonine-protein kinase PLK4 (Homo sapiens) (UniProt O00444); assay: Inhibition of PLK4 at 1 uM
[23] = target: Tyrosine-protein kinase Fgr (Homo sapiens) (UniProt P09769); assay: Inhibition of FGR at 1 uM

inhibition [1]: < 50%
inhibition [2]: < 50%
inhibition [3]: < 50%
inhibition [4]: < 50%
inhibition [5]: 100%
inhibition [6]: < 50%
inhibition [7]: < 50%
inhibition [8]: < 50%
inhibition [9]: < 50%
inhibition [10]: < 50%
inhibition [11]: < 50%
inhibition [12]: < 50%
inhibition [13]: < 50%
inhibition [14]: < 50%
inhibition [15]: < 50%
inhibition [16]: 87%
inhibition [17]: < 50%
inhibition [18]: < 50%
inhibition [19]: 99%
inhibition [20]: < 50%
inhibition [21]: < 50%
inhibition [22]: < 50%
inhibition [23]: < 50%
SMILES: CN1CCN(c2ccc(Nc3nc(N)c(C(=O)c4ccc5c(c4)OCCO5)s3)cc2)CC1

Reference: ChEMBL document CHEMBL1955770, “Inhibition of S/G2 phase CDK4 reduces mitotic fidelity” (J Biol Chem, 2006)
